A1 apoptosis 2: compounds inhibiting A1, read as caspase activation. MEF A1-2A-BIM cells, caspase-Glo luminescence, 3 h; percent of clofoctol response, DMSO zero. caspase activation, % (concentration not given with the values). 24,000 tested, under 10 active. AID 2465; in the data active means caspase activation above about 5.9%
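Test system – A1-2A-BIM-expressing MEF cells · Input – 2500 cells/well · Medium – RPMI-1640 growth medium with 10% FBS · Compound dosing – 50 nL pinned compound · Timing – 3 h compound exposure at 37 °C · Technique – Caspase-Glo luminescence (DEVD substrate) · Evaluation – Caspase-3/7 activity from luminescence increase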
INS-1E ATP HTS: preserves ATP levels in cytokine-treated INS-1E cells | protection from cytokine-induced ATP loss, % at 10 µM | INS-1E cytokine-induced death, ATP luminescence, 48 h; normalised: neutral wells 0, positive control 100 | 20,000 compounds, 0.1% hits;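 active means mean replicate protection from cytokine-induced ATP loss at least 50% and at least 75% of replicates each reaching 50%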
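Assay system: INS-1E rat cells / Quantity: 8000 cells per well / Medium: RPMI without phenol red, 5% FBS / Probe or stimulus: three-cytokine cocktail (IFN-γ, TNF-α, IL-1β) / Dosing: one compound concentration, pin transfer / Timing: 48 h co-treatment, 10 min post-lysis read / Technique: CellTiter-Glo luminescence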
T cruzi HTS: inhibitors of intracellular Trypanosoma cruzi; intracellular Trypanosoma cruzi in host cells, plate reader; activity score (inhibition), % at 5.01 µM; 22,000 compounds, 4.9% hits; AID 651903; in the data active means activity score above about 55%;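 further: parasites and compound incubated about four days before reading; 0% = median of neutral control wells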
An asterisk follows results filed as active; ? = inconclusive; · = not tested or not shown. Many of the other results were omitted from the sample, so hits are more common in it than they were.

SMILES	A1 apoptosis 2	INS-1E ATP HTS	T cruzi HTS
COc1ccc(NC(=O)Nc2cccc3c2O[C@@H](CN(C)Cc2ccc(Oc4ccccc4)cc2)[C@@H](C)CN([C@H](C)CO)C3=O)cc1	-1.7	-47.6	63.0*
C[C@@H]1CCCCO[C@@H](CN(C)C(=O)C2CCCCC2)[C@@H](C)CN([C@H](C)CO)C(=O)c2cc(NS(=O)(=O)c3cccs3)ccc2O1	-1.3	2.4	6.3
COc1ccc(NC(=O)Nc2ccc3c(c2)C(=O)N([C@@H](C)CO)C[C@@H](C)[C@@H](CN(C)C(=O)Nc2ccccc2)O3)cc1	·	2.5	-11.7
C[C@@H]1CN([C@H](C)CO)C(=O)Cc2cc(NC(=O)Nc3ccccc3)ccc2O[C@H]1CN(C)Cc1ccc(Oc2ccccc2)cc1	·	-46.4	49.4
O=C(CCCCCCC(=O)N/N=C\c1cccc(Br)c1)NO	·	68.1*	-21.1
C[C@@H]1CN([C@H](C)CO)C(=O)c2cccc(NC(=O)Nc3ccc4c(c3)OCO4)c2O[C@@H]1CN(C)Cc1ccc(Oc2ccccc2)cc1	·	-9.4	4.2
C[C@@H]1CN([C@H](C)CO)C(=O)Cc2cc(NS(=O)(=O)c3ccc(Cl)cc3)ccc2O[C@@H]1CN(C)Cc1ccc(-c2ccccc2)cc1	·	-42.1	67.3*
C[C@@H]1CN([C@@H](C)CO)C(=O)c2cccc(NC(=O)Nc3ccc(C(F)(F)F)cc3)c2O[C@@H]1CN(C)C(=O)Nc1ccc(C(F)(F)F)cc1	·	-107.9	87.9*
Cc1ccc(S(=O)(=O)N(C)C[C@H]2Oc3c(NC(=O)CCCCCC(=O)Nc4ccccc4N)cccc3C(=O)N([C@@H](C)CO)C[C@@H]2C)cc1	0.7	·	·
Cc1ccc(S(=O)(=O)Nc2ccc3c(c2)CC(=O)N([C@@H](C)CO)C[C@@H](C)[C@H](CN(C)Cc2ccc(C(F)(F)F)cc2)O3)cc1	-0.3	·	·
C[C@H](CO)N1C[C@H](C)[C@H](CN(C)S(=O)(=O)c2ccccc2)Oc2ncc(-c3cc4ccccc4o3)cc2C1=O	0.0	·	61.6*
C=CCNC(=O)[C@H]1[C@@H]2C(=O)O[C@@H](c3ccccc3)[C@@H](c3ccccc3)N2[C@@H](c2ccccc2OCCO)[C@]12C(=O)Nc1ccc(C#CCCO)cc12	-0.1	·	·
C[C@@H]1CN([C@H](C)CO)C(=O)c2cccc(NC(=O)Nc3ccccc3)c2O[C@H]1CN(C)C(=O)Nc1ccc(C(F)(F)F)cc1	0.1	2.9	0.0
COCCOC(=O)N1C(=O)[C@@]2(c3cc(C#CCC(C(=O)OC)C(=O)OC)ccc31)[C@H](c1ccccc1OCCO)N1[C@H](c3ccccc3)[C@H](c3ccccc3)OC(=O)[C@H]1[C@@H]2C(=O)N1CCN(c2ncccn2)CC1	0.6	·	·
C[C@H]1CN([C@@H](C)CO)C(=O)c2cc(NC(=O)Cc3cn(C)c4ccccc34)ccc2O[C@H]1CN(C)S(=O)(=O)c1ccc(Cl)cc1	1.0	0.8	66.8*
C[C@@H]1CN([C@H](C)CO)C(=O)c2cc(NC(=O)CCN3CCOCC3)ccc2O[C@@H]1CN(C)S(=O)(=O)c1ccccc1	-1.4	-3.4	-13.9
C[C@H](CO)N1C[C@H](C)[C@@H](CN(C)Cc2ccc(Oc3ccccc3)cc2)Oc2c(NC(=O)c3cnccn3)cccc2C1=O	·	-42.4	?
C[C@H](CO)N1C[C@H](C)[C@H](CN(C)C(=O)Nc2cccc3ccccc23)Oc2ncc(-c3cc4ccccc4o3)cc2C1=O	0.8	·	70.7*
C[C@@H]1CN([C@@H](C)CO)C(=O)CCCn2nncc2CO[C@@H]1CN(C)Cc1ccc(C(F)(F)F)cc1	-0.8	·	16.2
C[C@H](CO)N1C[C@H](C)[C@H](CN(C)C(=O)Nc2ccc3c(c2)OCO3)Oc2c(NC(=O)Nc3ccc(C(F)(F)F)cc3)cccc2C1=O	0.9	-46.2	62.6*
COc1ccc(NC(=O)Nc2ccc3c(c2)C(=O)N([C@@H](C)CO)C[C@H](C)[C@@H](CN(C)Cc2ccc(Cl)c(Cl)c2)OCCCC[C@@H](C)O3)cc1	0.5	·	·
C[C@@H]1CN([C@H](C)CO)C(=O)c2cccc(NS(=O)(=O)c3ccccc3)c2O[C@H]1CN(C)CC1CC1	·	2.1	-3.3
Cc1noc(C)c1NC(=O)N(C)C[C@@H]1Oc2ccc(NS(=O)(=O)c3cn(C)cn3)cc2CC(=O)N([C@H](C)CO)C[C@H]1C	-0.3	-5.9	0.2
COc1ccc(CN(C)C[C@H]2Oc3ccc(NC(=O)Cc4cn(C)c5ccccc45)cc3CC(=O)N([C@@H](C)CO)C[C@H]2C)cc1	0.2	-9.1	32.0
C[C@H]1CN([C@@H](C)CO)C(=O)c2cccc(NC(=O)c3nc4ccccc4s3)c2O[C@H]1CN(C)S(=O)(=O)c1ccc(Cl)cc1	0.0	1.7	35.8
SMILES	A1 apoptosis 2	INS-1E ATP HTS	T cruzi HTS
C[C@H]1CN([C@@H](C)CO)C(=O)Cc2cc(NC(=O)C3CCCCC3)ccc2O[C@@H]1CN(C)Cc1ccc(Oc2ccccc2)cc1	·	-29.2	59.1*
C[C@@H]1CN([C@H](C)CO)C(=O)c2cccc(NC(=O)CCCCCC(=O)Nc3ccccc3N)c2O[C@H]1CN(C)Cc1ccc(Cl)c(Cl)c1	-2.0	·	·
C[C@H]1CN([C@@H](C)CO)C(=O)Cc2cc(NC(=O)Cc3cn(C)c4ccccc34)ccc2O[C@@H]1CN(C)Cc1ccc(Cl)c(Cl)c1	0.0	·	·
Cc1cccc(CN(C)C[C@@H]2Oc3ncc(-c4ccccc4)cc3C(=O)N([C@H](C)CO)C[C@@H]2C)c1	0.5	·	29.3
Cc1cc(C(=O)Nc2cccc3c2O[C@H](CN(C)Cc2ccc(C(F)(F)F)cc2)[C@@H](C)CN([C@H](C)CO)C3=O)n(C)n1	0.6	-18.4	69.0*
C[C@H]1CN([C@@H](C)CO)C(=O)c2cc(NS(=O)(=O)c3ccccc3)ccc2O[C@H]1CN(C)Cc1ccc(C(F)(F)F)cc1	·	·	61.6*
C[C@H](CO)N1C[C@H](C)[C@H](CN(C)Cc2ccncc2)OCCCC[C@H](C)Oc2ccc(NC(=O)Cc3ccccc3)cc2C1=O	1.7	·	·
C[C@@H]1CCCCO[C@H](CN(C)C(=O)CCC(F)(F)F)[C@@H](C)CN([C@@H](C)CO)C(=O)c2cc(NS(=O)(=O)c3ccc(F)cc3)ccc2O1	1.0	·	·
C[C@@H]1CCCCO[C@H](CN(C)CC2CCCCC2)[C@@H](C)CN([C@H](C)CO)C(=O)c2cc(NC(=O)Nc3ccc(C(F)(F)F)cc3)ccc2O1	0.6	-59.0	70.3*
C[C@@H]1CCCCO[C@H](CN(C)C(=O)Nc2ccc(F)cc2)[C@H](C)CN([C@@H](C)CO)C(=O)c2cc(NC(=O)NC3CCCCC3)ccc2O1	0.5	·	·
C[C@@H]1CCCCO[C@@H](CN(C)C(=O)NC2CCCCC2)[C@@H](C)CN([C@H](C)CO)C(=O)c2cc(NC(=O)Nc3ccc(C(F)(F)F)cc3)ccc2O1	1.2	-1.2	71.7*
C[C@H](CO)N1C[C@H](C)[C@H](CN(C)Cc2cccc(C(F)(F)F)c2)Oc2ncc(-c3ccccc3)cc2C1=O	·	·	42.5
C[C@H](CO)N1C[C@H](C)[C@H](CN(C)S(=O)(=O)c2ccccc2)Oc2ccc(NC(=O)Nc3ccc(C(F)(F)F)cc3)cc2CC1=O	·	-68.2	76.6*

Assay outcomes deposited in PubChem by Broad Institute.
